Assay results reported in PubChem BioAssay AID561 (The Scripps Research Institute Molecular Screening Center, 2006).
Screen size: about 65,000 compounds; about 280 (0.43%) were called active.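 The calls were made as follows: active = inhibition above the mean of all tested compounds plus 3 SD (cut at about 52% in these data); inactive = the rest.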 Many of the other results were omitted from the sample, so actives are more common in it than they were.

molecular target: Nuclear receptor ROR-alpha (Homo sapiens) (UniProt P35398); experiment: inhibitors of orphan receptor RORA, primary screen, cell-based, luminescence (AID 561); conditions: CHO-K1 Gal4-RORA LBD luciferase reporter, at 10 µM, active compounds read high
Method in brief: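 System: transiently transfected CHO-K1 cells, Gal4-DBD/human RORA-LBD fusion plus 5xGal4-luciferase reporter. Doses: one dose of 10 µM final. Timing: 20 h compound treatment, 37 °C. Measured by: luminescence. Evaluation: % inhibition of basal luciferase versus +RORA/-RORA DMSO controls. Benchmarks: mock-transfected cells as 100%, +RORA DMSO cells as 0%. Replicates: single test per compound.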

Nuclear receptor ROR-alpha (Homo sapiens), sequence (P35398 whole entry, looked up, the tested form may be a part): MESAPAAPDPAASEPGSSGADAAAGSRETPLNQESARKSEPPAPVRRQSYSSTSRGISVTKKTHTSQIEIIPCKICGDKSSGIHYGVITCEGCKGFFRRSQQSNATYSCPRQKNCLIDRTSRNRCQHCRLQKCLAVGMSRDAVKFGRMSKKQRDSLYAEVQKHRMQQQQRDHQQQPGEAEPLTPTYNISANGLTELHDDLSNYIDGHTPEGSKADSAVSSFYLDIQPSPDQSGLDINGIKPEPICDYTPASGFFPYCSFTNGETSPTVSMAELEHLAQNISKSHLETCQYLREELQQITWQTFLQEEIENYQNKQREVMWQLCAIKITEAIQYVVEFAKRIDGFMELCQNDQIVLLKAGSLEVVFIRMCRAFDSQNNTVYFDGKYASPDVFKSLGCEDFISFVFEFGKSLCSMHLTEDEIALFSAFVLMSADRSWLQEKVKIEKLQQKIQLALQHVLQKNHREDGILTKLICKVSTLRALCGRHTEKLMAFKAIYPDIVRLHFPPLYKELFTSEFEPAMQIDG

SMILES	inhibition
c1c2c(cc3sc(N4CCCCC4)nc13)OCCO2	75.4% (active)
CC(C)(C)c1ccc(C(=O)CSc2ncn[nH]2)cc1	-54.2% (inactive)
COc1ccccc1CNC(=O)CCCNS(=O)(=O)c1cccc2nsnc12	12.8% (inactive)
CC(C)C[C@H](NC(=O)Nc1cccc(C(F)(F)F)c1)C(=O)O	11.1% (inactive)
O=C(Cc1c(F)cccc1Cl)N1CCN(C(=O)c2ccco2)CC1	14.5% (inactive)
CCOc1cccc(-c2nn3c(-c4ccccn4)nnc3s2)c1	-0.6% (inactive)
OCCCNC(c1ccccc1)c1ccc(O)cc1 (stereo not given)	24.8% (inactive)
COc1ccccc1CNC(=O)C1CCCN(S(=O)(=O)c2cccc3cccnc23)C1 (stereo not given)	5.2% (inactive)
CC1(C)CC(CCC(=O)Nc2ccccc2Cl)C(=O)O1 (stereo not given)	6.6% (inactive)
O=C(Nc1ccc(Cl)cn1)c1cnn2cccnc12	-62% (inactive)
O=C(Nc1cccc(-c2nnc(-c3ccccc3)o2)c1)C1CCCO1 (stereo not given)	-61.1% (inactive)
CN(C)c1nc(N)nc(CSc2nnnn2-c2cccc3ccccc23)n1	53.2% (active)
O=C1C(C=NCC2CCCO2)=C(O)c2ccccc21 (stereo not given)	-48.7% (inactive)
COCn1c(COc2ccccc2)nc2ccccc21	-53.4% (inactive)
COc1ccc(-c2nn(-c3ccccc3)cc2C(=O)Nc2nc(CC(C)=O)ns2)cc1	-0.5% (inactive)
O=c1oc2cc(O)ccc2cc1-c1ccc(F)cc1	-61.8% (inactive)
O=C(NCc1ccccn1)c1c(O)c2c([nH]c1=O)CCCC2	9.5% (inactive)
O=C(CCSc1ccccc1)NCCSc1ccccn1	-13.3% (inactive)
c1ccc2c(c1)OCC(CNc1ncnc3nc[nH]c13)O2 (stereo not given)	-20.2% (inactive)
COc1cccc(C2/C(=C(/O)c3ccncc3)C(=O)C(=O)N2CCCN(C)C)c1 (stereo not given)	17% (inactive)

SMILES	inhibition
COc1ccccc1NC(=O)c1ccc(C)s1	-48.9% (inactive)
COc1cc(C2C(C(=O)Nc3ccccc3OC)=C(C)Nc3ncnn32)ccc1O (stereo not given)	-9.5% (inactive)
CCC1(C)Cc2c(sc3nc4n(c(=O)c23)CCCS4)CO1 (stereo not given)	-15.7% (inactive)
CCS(=O)(=O)N1CCCC(C(=O)NCCCN(C)Cc2ccccc2)C1 (stereo not given)	-3.1% (inactive)
NC(=O)CSC1=Nc2ccccc2C2=NC(CCC(=O)NCc3ccc(F)cc3)C(=O)N12 (stereo not given)	17.5% (inactive)
CC(=O)c1ccc(NC(=O)N[C@@H](Cc2ccccc2)C(=O)O)cc1	16.7% (inactive)
O=C(Cc1ccccc1)n1nc(-c2ccccc2)nc1NCc1ccco1	-8% (inactive)
CCOC(=O)C1=C(C)NC(C)=C(C(=O)OCC)C1C1=COCCO1	7.2% (inactive)
CNC(=O)CN1C(=O)c2ccccc2S1(=O)=O	-15% (inactive)
CCOC(=O)C1=C(CC)Nc2ccccc2N=C1NC(=O)c1cccc(S(=O)(=O)N2CCCC2)c1	-0.9% (inactive)
COc1ccc(NC(=O)c2cccc(NC(=O)c3ccco3)c2)c(OC)c1	-19% (inactive)
COc1cccc(N2CCN(C(=O)C3CCCN(S(=O)(=O)c4cnc[nH]4)C3)CC2)c1 (stereo not given)	4.9% (inactive)
Cc1cc(C(=O)OCC(=O)NCc2ccco2)c(C)n1-c1ccccc1	-61.4% (inactive)
COc1ccc(OCc2cccc(C(=O)N3CCCC3)c2)cc1	-8.9% (inactive)
CC(C)Cc1cc(C(=O)NCCc2ccccc2)no1	-23.2% (inactive)
CCOc1ccc(S(=O)(=O)N(CC(=O)O)c2ccccc2)cc1	0% (inactive)
Cn1c(SCC(=O)Nc2cccc(O)c2)nnc1-c1ccc(S(=O)(=O)N2CCOCC2)cc1	-31.5% (inactive)
CCCN(c1ccc(C(C)C)cc1)S(=O)(=O)c1c(C)[nH]c(=O)[nH]c1=O	-10.6% (inactive)
COc1cc(OC)c(C(=O)Nc2ccc(N(C)C)cc2)cc1OC	-58.1% (inactive)
Cc1ccc2nc(NC(=O)C3CCN(S(=O)(=O)c4ccc5c(c4)oc(=O)n5C)CC3)sc2c1	-2.8% (inactive)

SMILES	inhibition
COCCCN(C(=O)Cn1ncc2c(=O)oc3ccc(C)cc3c21)C(C)c1ccncc1 (stereo not given)	-5.6% (inactive)
CC(=O)Oc1ccc(C(=O)Nc2nccs2)cc1	-61% (inactive)
Oc1ccc(Cl)cc1/C=N/c1nc2ccccc2[nH]1	-51.7% (inactive)
Fc1ccc2[nH]c3c(N4CCSCC4)ncnc3c2c1	80.8% (active)
Cc1ccsc1C(=O)OCC(=O)c1cc(C)n(CC2CCCO2)c1C (stereo not given)	85.1% (active)
CCCc1[nH]nc2c1C(c1ccc(OC)c(Cn3nc(C)c(Br)c3C)c1)C(C#N)=C(N)O2 (stereo not given)	27.5% (inactive)
COC(=O)c1sc(NC(=O)c2csc3c2CCCC3)nc1C	-33.7% (inactive)
c1ccc(Nc2nc(-c3ccncc3)cs2)nc1	-50.9% (inactive)
CC(C)c1ccc(NC(=O)NC2CCCCC2)cc1	-85.1% (inactive)
CCCCc1nc2ccccc2c(NC(=O)CN2CCN(C)CC2)c1CCC	-1.9% (inactive)
OC1CN=C2Sc3ccccc3N2C1 (stereo not given)	10.5% (inactive)
C=CCn1c(C(C)NC(=O)CC)nc2ccccc21 (stereo not given)	-12.3% (inactive)
O=C(Nc1cccnc1)c1noc2c1CCCCC2	19.3% (inactive)
Clc1ccc(C2CC(c3cccs3)n3ncnc3N2)cc1Cl (stereo not given)	-4.7% (inactive)
O=c1c2cc3c(=O)n(CC4CCCO4)c(=O)c3cc2c(=O)n1CC1CCCO1 (stereo not given)	5.9% (inactive)
c1coc(CNc2ncnc3ccccc23)c1	66.3% (active)
Cc1ccc(C(c2nnnn2C(C)(C)C)N2CCc3ccccc3C2)cc1 (stereo not given)	-0.2% (inactive)
CCn1c(=N)c(S(=O)(=O)c2ccc(F)cc2)cc2c(=O)n3ccccc3nc21	13.5% (inactive)
CN(c1ccccc1)c1ccc(/C=c2\s/c(=C(/C#N)C(=O)C(C)(C)C)n(Cc3ccco3)c2=O)cc1	11.3% (inactive)
O=C(C1CCC1)N1CCc2cc(S(=O)(=O)NCc3cccnc3)ccc21	-16.5% (inactive)
